Source: PubChem
Rin1 Abl inh = human Rin1-Abl interaction inhibition | inhibition, % at 7.35 µM | TR-FRET Rin1/Abl binding, biochemical | P00519+Q13671 | hit rate 0.4% among 360,000; in the data active means inhibition above about 5%, passing the limit was not always enough
TDP2 absorb = TDP2 (human) inhibition, absorbance primary screen; O95551; recombinant TDP2, T5PNP hydrolysis, p-nitrophenol absorbance 415 nm; inhibition, % at 12.8 µM; hit rate 0.34% among 370,000;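 active means inhibition above the mean of all tested compounds plus 3 SD, set per campaign, cut at about 25% in these data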
Target sequence (O95551 whole entry, looked up): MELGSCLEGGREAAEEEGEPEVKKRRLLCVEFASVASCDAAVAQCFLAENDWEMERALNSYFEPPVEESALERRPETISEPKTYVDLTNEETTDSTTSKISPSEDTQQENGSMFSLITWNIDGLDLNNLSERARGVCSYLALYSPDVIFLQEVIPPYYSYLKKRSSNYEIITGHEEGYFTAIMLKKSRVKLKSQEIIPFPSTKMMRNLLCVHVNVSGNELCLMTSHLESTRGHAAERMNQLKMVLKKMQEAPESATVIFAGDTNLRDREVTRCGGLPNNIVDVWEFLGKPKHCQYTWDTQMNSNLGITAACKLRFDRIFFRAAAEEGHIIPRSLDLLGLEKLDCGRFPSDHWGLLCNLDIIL
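Evaluation: % inhibition relative to enzyme-containing and enzyme-free wells. Material: recombinant human TDP2. Benchmarks: enzyme-free and DMSO wells. Timing: enzyme reaction with compound for 2 h at 37 °C. Compound dosing: 12.8 µM only. Measured by: p-Nitrophenol epi absorbance. Reagent: T5PNP substrate at 5 mM, a TopII-DNA adduct mimic. Replication: single well per compound.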
MBD2 inh = inhibitors of human MBD2 binding to methylated oligonucleotide; TR-FRET; Q9UBB5; hit rate 0.31% among 370,000; inhibition, % at 4.4 µM; in the data active means inhibition above about 13%
UHRF1 MBD2 ctr = blocks human UHRF1 binding to methylated DNA | UHRF1 binding to methylated oligo, TR-FRET | hit rate 0.75% among 370,000 | Q96T88 | inhibition, % at 4.4 µM | AID 687016;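 further: UHRF1 SRA domain binding a hemimethylated CpG hairpin DNA probe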
LEDGF integ inh = blocks HIV-1 LEDGF/p75-dependent DNA integration | TR-FRET IN-LEDGF/p75 DNA integration, Eu/Cy5 | inhibition, % at 3.7 µM | hit rate 0.64% among 370,000 | AID 743269;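 active means inhibition above the screen-wide mean plus 3 SD, cut at about 13% in these data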;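 further: signal is the Cy5 over europium emission ratio at 671 and 618 nm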
UHRF1 DNA bind = inhibits human UHRF1 binding to methylated oligonucleotide, MBD2 counter-screen; shares compounds with MBD2 inh; TR-FRET; inhibition, % at 4.4 µM; hit rate 25% among 1,000;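 further: UHRF1 SRA domain binding a labeled hemimethylated CpG hairpin DNA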
MBD2 confirm = MBD2-DBD methyl-DNA binding inhibition, TR-FRET confirmation; TR-FRET MBD2-DBD binding to methylated oligonucleotide; hit rate 26% among 1,000; shares compounds with MBD2 inh; inhibition, % at 4.4 µM; AID 720531; in the data active means inhibition above about 14%
Hits are given with their value. Sampled rows, rich in hits. Any-hit rate of the full collection: about 1.9%. Unless noted, no stated cut-off is given here; in the data, active means inhibition above about 21%; inactive means the rest.

Results for COc1ccc(C(=O)OCC(=O)c2c[nH]c3ccccc23)cc1OC ?
Rin1 Abl inh: inactive; TDP2 absorb: inactive; MBD2 inh: 14; UHRF1 MBD2 ctr: 22; LEDGF integ inh: inactive; UHRF1 DNA bind: inactive; MBD2 confirm: inactive

Results for Cc1ccc(S(=O)(=O)/N=C2/NC(=O)/C(=C\c3ccccc3)S2)cc1 ?
Rin1 Abl inh: inactive; TDP2 absorb: inactive; MBD2 inh: inactive; UHRF1 MBD2 ctr: inactive; LEDGF integ inh: inactive

Results for CC(C)(C)c1nnc(N/N=C/c2ccc(Br)cc2)n(N)c1=O ?
Rin1 Abl inh: inactive; TDP2 absorb: inactive; MBD2 inh: inactive; UHRF1 MBD2 ctr: inactive; LEDGF integ inh: inactive

What do the screens show for `CCOCC(=O)OCC(=O)NC12CC3CC(CC(C3)C1)C2`?
Rin1 Abl inh: inactive; TDP2 absorb: inactive; MBD2 inh: inactive; UHRF1 MBD2 ctr: inactive; LEDGF integ inh: inactive

What do the screens show for `CC(=O)OCCNc1cc(N2CCN(C)CC2)c2noc3c2c1C(=O)c1ccccc1-3`?
Rin1 Abl inh: inactive; TDP2 absorb: inactive; MBD2 inh: 20; UHRF1 MBD2 ctr: 36; LEDGF integ inh: inactive; UHRF1 DNA bind: 25; MBD2 confirm: inactive

Results for CS(=O)(=O)Cc1cc(N2CCCC2)nc(-c2ccccc2)n1 ?
Rin1 Abl inh: inactive; TDP2 absorb: inactive; MBD2 inh: 20; UHRF1 MBD2 ctr: inactive; LEDGF integ inh: inactive; UHRF1 DNA bind: inactive; MBD2 confirm: inactive

What do the screens show for `CCC[C@H]1[C@@H](OC(=O)NCc2ccc(OC)cc2)CC[C@@]23CCCN2C(=O)CCC[C@@H]13`?
TDP2 absorb: inactive; MBD2 inh: inactive; UHRF1 MBD2 ctr: inactive; LEDGF integ inh: inactive

How did CCN1CCCCC(NC(=O)c2ccccc2OC)C1=O (configuration not stated) do in these assays?
TDP2 absorb: inactive; MBD2 inh: inactive; UHRF1 MBD2 ctr: inactive; LEDGF integ inh: inactive

How did Cc1ccc([C@@H]2C[C@H]3[C@@H](CN2S(=O)(=O)c2ccc(C)cc2)C(=O)C[C@@H](c2ccccc2F)N3S(=O)(=O)c2ccc(C)cc2)cc1 do in these assays?
Rin1 Abl inh: inactive; TDP2 absorb: inactive; MBD2 inh: 15; UHRF1 MBD2 ctr: 27; LEDGF integ inh: inactive; UHRF1 DNA bind: inactive; MBD2 confirm: inactive

Results for C#CCOCCOCCOCCNc1nc(N2CCN(C(=O)[C@H]([C@@H](C)CC)n3cc(CCC(=O)O)nn3)CC2)nc(N2CCN(C(=O)[C@H](CCCCN)n3cc(CCCC)nn3)CC2)n1 ?
Rin1 Abl inh: inactive; TDP2 absorb: inactive; MBD2 inh: 25; UHRF1 MBD2 ctr: inactive; LEDGF integ inh: inactive; UHRF1 DNA bind: inactive; MBD2 confirm: inactive

What do the screens show for `C=CCN1C(=O)[C@@H](CC(=O)NCc2cccc(C(F)(F)F)c2)[C@]2(C(=O)OCC)CCCCC/C=C/12`?
TDP2 absorb: inactive; MBD2 inh: inactive; UHRF1 MBD2 ctr: inactive; LEDGF integ inh: inactive

How did O=C(O)CC1CC(O)CCC1=O (configuration not stated) do in these assays?
Rin1 Abl inh: inactive; TDP2 absorb: inactive; MBD2 inh: 28; UHRF1 MBD2 ctr: inactive; LEDGF integ inh: inactive; UHRF1 DNA bind: inactive; MBD2 confirm: inactive

Results for CCCCCCN1CCN(C2CN(Cc3cn(Cc4ccccc4)nn3)S(=O)(=O)C2)CC1 (configuration not stated) ?
TDP2 absorb: inactive; MBD2 inh: inactive; UHRF1 MBD2 ctr: inactive; LEDGF integ inh: inactive

Results for COc1ccc(C(CC(=O)N2CCOCC2)C(C)C)cc1 (configuration not stated) ?
Rin1 Abl inh: inactive; TDP2 absorb: inactive; MBD2 inh: 15; UHRF1 MBD2 ctr: 23; LEDGF integ inh: inactive; UHRF1 DNA bind: inactive; MBD2 confirm: inactive

How did COc1ccc(N2CCN(CCCNC(=O)Cn3c(=O)c4cccn4c4c(C)ccnc43)CC2)cc1 do in these assays?
TDP2 absorb: inactive; MBD2 inh: inactive; UHRF1 MBD2 ctr: inactive; LEDGF integ inh: inactive

How did Cn1c(SCC(=O)Nc2ccccc2-c2ccccc2)nnc1-c1ccccc1 do in these assays?
TDP2 absorb: inactive; MBD2 inh: inactive; UHRF1 MBD2 ctr: inactive; LEDGF integ inh: inactive

How did CCn1c(SCC(=O)OC(C)C)nnc1-c1ccccc1 do in these assays?
Rin1 Abl inh: inactive; TDP2 absorb: inactive; MBD2 inh: inactive; UHRF1 MBD2 ctr: inactive; LEDGF integ inh: inactive

What do the screens show for `CCc1c(C)nc(SCC(=O)Nc2c(C)n(C)n(-c3ccccc3)c2=O)[nH]c1=O`?
Rin1 Abl inh: inactive; TDP2 absorb: inactive; MBD2 inh: 20; UHRF1 MBD2 ctr: inactive; LEDGF integ inh: inactive; UHRF1 DNA bind: inactive; MBD2 confirm: inactive

What do the screens show for `CCOC(=O)c1[nH]ncc1CN1CCCC(C(=O)c2cccc3ccccc23)C1` (configuration not stated)?
Rin1 Abl inh: inactive; TDP2 absorb: inactive; MBD2 inh: 14; UHRF1 MBD2 ctr: 24; LEDGF integ inh: inactive; UHRF1 DNA bind: inactive; MBD2 confirm: inactive

Results for C=CCn1c(SCC(=O)OC(C)C)nnc1-c1ccc(C)cc1 ?
TDP2 absorb: inactive; MBD2 inh: 14; UHRF1 MBD2 ctr: inactive; LEDGF integ inh: inactive; UHRF1 DNA bind: inactive; MBD2 confirm: inactive

Results for Cc1cc(C)cc(C(=O)OCCN(C)C2CN(Cc3cn(Cc4ccccc4C(F)(F)F)nn3)S(=O)(=O)C2)c1 (configuration not stated) ?
TDP2 absorb: inactive; MBD2 inh: inactive; UHRF1 MBD2 ctr: inactive; LEDGF integ inh: inactive

How did Cc1ccc(-n2nc3c(c2NC(=O)c2cccs2)CS(=O)(=O)C3)c(C)c1 do in these assays?
Rin1 Abl inh: inactive; TDP2 absorb: inactive; MBD2 inh: 15; UHRF1 MBD2 ctr: inactive; LEDGF integ inh: inactive; UHRF1 DNA bind: inactive; MBD2 confirm: inactive

How did C#CCOCCOCCOCCNc1nc(N2CCN(C(=O)[C@H](CCCCN)n3cc([C@@H](N)C(C)CC)nn3)CC2)nc(N2CCN(C(=O)[C@H](CCCCN)n3cc([C@@H](N)C(C)CC)nn3)CC2)n1 (some centres not stated) do in these assays?
TDP2 absorb: inactive; MBD2 inh: 16; UHRF1 MBD2 ctr: inactive; LEDGF integ inh: inactive; UHRF1 DNA bind: inactive; MBD2 confirm: inactive

What do the screens show for `O=C(Nc1cccc(OCC(=O)N2CCOCC2)c1)c1cccc(Cl)c1`?
Rin1 Abl inh: inactive; TDP2 absorb: inactive; MBD2 inh: inactive; UHRF1 MBD2 ctr: inactive; LEDGF integ inh: inactive

Results for COc1ccc(N2CCN(CCCNC(=O)CCc3cccc(F)c3)CC2)cc1 ?
TDP2 absorb: inactive; MBD2 inh: inactive; UHRF1 MBD2 ctr: inactive; LEDGF integ inh: inactive

How did Oc1ccc(N2CCN(Cc3c(-c4ccccc4)nc4ccccn34)CC2)cc1 do in these assays?
Rin1 Abl inh: inactive; TDP2 absorb: inactive; MBD2 inh: 80; UHRF1 MBD2 ctr: inactive; LEDGF integ inh: inactive; UHRF1 DNA bind: inactive; MBD2 confirm: inactive

Results for Cc1ccc2c(c1)-c1c(cnn1CC(=O)NCCc1cccc(F)c1)CO2 ?
TDP2 absorb: inactive; MBD2 inh: inactive; UHRF1 MBD2 ctr: inactive; LEDGF integ inh: inactive
